What all share (details): Oryctolagus cuniculus
Assay [1] concerns the target 5-hydroxytryptamine receptor 1D (Homo sapiens) (UniProt P28221). Nature of the assay: The compound was tested for binding affinity against 5-HT1D receptor. The procedure, abridged:
(§1)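 Rabbit saphenous vein rings (male New Zealand White; 4–5 mm) mounted on tungsten wires in Krebs–Henseleit buffer, pH 7.4, 37 °C, gassed with 95% O2/5% CO2, at 2 g passive force. Pretreated for 30 min with pargyline (500 μM) and phenoxybenzamine (0.3 μM), then washed. Cumulative 5-HT curve, then after 60 min a test agonist curve. Potency is p[A50]; α is test maximum/5-HT maximum; n ≥ 3.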

Assay [2] shares this target. Nature of the assay: The compound was tested for intrinsic activity against 5-HT1D receptor. The procedure, abridged:
as §1

The target in assay [3] is 5-hydroxytryptamine receptor 2A (Homo sapiens) (UniProt P28223).

The record followed here is ChEMBL document CHEMBL1128543, “Computer-aided design and synthesis of 5-substituted tryptamines and their pharmacology at the 5-HT1D receptor: discovery of compounds with potential anti-migraine properties” (J Med Chem, 1995).

Sequence of 5-hydroxytryptamine receptor 1D (Homo sapiens) (P28221 whole entry): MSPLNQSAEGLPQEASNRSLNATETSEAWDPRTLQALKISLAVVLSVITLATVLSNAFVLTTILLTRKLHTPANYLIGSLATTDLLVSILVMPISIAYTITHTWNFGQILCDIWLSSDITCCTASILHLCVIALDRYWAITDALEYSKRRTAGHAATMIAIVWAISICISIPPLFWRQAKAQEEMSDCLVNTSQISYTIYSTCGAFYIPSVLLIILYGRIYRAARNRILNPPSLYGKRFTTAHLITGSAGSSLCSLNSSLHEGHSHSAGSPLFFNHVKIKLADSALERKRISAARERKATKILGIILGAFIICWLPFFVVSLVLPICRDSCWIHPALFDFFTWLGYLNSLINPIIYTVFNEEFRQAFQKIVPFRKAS
Sequence of 5-hydroxytryptamine receptor 2A (Homo sapiens) (P28223 whole entry): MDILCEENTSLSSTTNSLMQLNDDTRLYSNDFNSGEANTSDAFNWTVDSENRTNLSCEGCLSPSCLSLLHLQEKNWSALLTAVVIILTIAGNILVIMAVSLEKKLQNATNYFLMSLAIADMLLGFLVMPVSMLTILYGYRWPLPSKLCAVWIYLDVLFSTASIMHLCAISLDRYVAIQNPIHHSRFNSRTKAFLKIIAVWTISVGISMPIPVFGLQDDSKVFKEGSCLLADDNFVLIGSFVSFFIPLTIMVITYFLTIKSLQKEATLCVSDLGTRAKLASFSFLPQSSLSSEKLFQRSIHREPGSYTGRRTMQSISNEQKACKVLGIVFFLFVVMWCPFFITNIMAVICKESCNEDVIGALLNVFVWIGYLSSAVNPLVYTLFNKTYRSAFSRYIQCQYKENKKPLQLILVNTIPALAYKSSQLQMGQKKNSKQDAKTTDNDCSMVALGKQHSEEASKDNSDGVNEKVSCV

Take `CN1C(=O)NC[C@@H]1Cc1ccc2[nH]cc(CCN)c2c1`: the p[A50] in assay [1] was 6.9; in assay [3], 5. In assay [2], this compound yielded an Intrinsic activity of 0.88.
On the same counts, the results for `NCCc1c[nH]c2ccc(CC3NC(=O)N(CCCc4ccccc4)C3=O)cc12` (stereo not drawn) are 6.6, below 4.5 and 0.93.
As to `CN(C)CCc1c[nH]c2ccc(CC3NC(=O)N(Cc4ccccc4)C3=O)cc12` (stereo not drawn), the p[A50] in assay [1] was 5.6; in assay [3], below 4.5.
For the compound `NCCc1c[nH]c2ccc(CC3NC(=O)N(Cc4cccc(C(=O)Nc5ccccc5)c4)C3=O)cc12` (stereo not drawn), the p[A50] in assay [1] was 6.6; in assay [3], 3.9. This compound also showed an Intrinsic activity in assay [2] of 0.53.
On the same counts, the results for `COC(=O)c1ccc(CC2NC(=O)N(CCc3ccc4[nH]cc(CCN)c4c3)C2=O)cc1` (stereo not drawn) are 7.3, below 4.5 and 0.7.
In the case of `CN(C)CCc1c[nH]c2ccc(C[C@H]3CNC(=O)N3C)cc12`, the figures for the p[A50] in assay [1] and in assay [3] were 7 and below 4.5, respectively. Besides, the Intrinsic activity in assay [2] is 1.
Turning to `CN1C(=O)N(Cc2ccccc2)CC1Cc1ccc2[nH]cc(CCN)c2c1` (stereo not drawn), the values for the p[A50] in assay [1] and in assay [3] were 7.5 and 5, respectively.
Consider `COc1ccc2[nH]cc(C3=CCNCC3)c2c1`, for which the p[A50] in assay [1] was 7.1. In assay [2], this compound yielded an Intrinsic activity of 0.89.
For the compound `CNCCc1c[nH]c2ccc(CCN3C(=O)CNC3=O)cc12`, the p[A50] in assay [1] was 6.7; in assay [3], below 4.5. The compound further gave an Intrinsic activity in assay [2] of 0.7.
For the compound `O=C1CC2(CCCC2)CC(=O)N1CCCCN1CCN(c2ncccn2)CC1`, in assay [1], the p[A50] came out at 4.5.
For `Cc1ccc2[nH]cc(CCN)c2c1`, the p[A50] in assay [1] was 6.1; in assay [3], 6.2. In addition, the Intrinsic activity in assay [2] stood at 1.
For `NCCc1c[nH]c2ccc(CC3NC(=O)N(Cc4cccc(Oc5ccccc5)c4)C3=O)cc12` (stereo not drawn), in that order: 7.4, 4.7 and 0.79.
Regarding `CN(C)CCc1c[nH]c2ccc(CCN3C(=O)N[C@@H](Cc4ccc(NS(C)(=O)=O)cc4)C3=O)cc12`, the p[A50] in assay [1] was 7.4; in assay [3], below 4.5. The compound further yielded an Intrinsic activity in assay [2] of 0.6.
`CNS(=O)(=O)Cc1ccc2[nH]cc(CCN(C)C)c2c1` gave a p[A50] in assay [1] of 6.6. The compound also returned an Intrinsic activity in assay [2] of 0.83.
`CS(=O)(=O)Nc1ccc(C[C@H]2NC(=O)N(CCc3ccc4[nH]cc(CCN)c4c3)C2=O)cc1`: the p[A50] is 7.1 in assay [1] and 5.3 in assay [3]. This compound also displayed an Intrinsic activity in assay [2] of 0.7.
In the case of `O=C(CCCN1CCC2(CC1)C(=O)NCN2c1ccccc1)c1ccc(F)cc1`, the p[A50] in assay [1] amounted to 5.8; in assay [3], 9.7.
Take `NCCc1c[nH]c2ccc(C(N)=O)cc12`: the p[A50] in assay [1] was 8.1; in assay [3], 5.9. In addition, the Intrinsic activity in assay [2] turned out to be 0.84.
With `NCCc1c[nH]c2ccc(CC3NC(=O)N(Cc4ccc(-c5ccccc5)cc4)C3=O)cc12` (stereo not drawn), the p[A50] in assay [1] is 6.7. In assay [2], the Intrinsic activity amounted to 0.6.
Take `NCCc1c[nH]c2ccc(CC3NC(=O)N(Cc4ccc(C(=O)Nc5ccccc5)cc4)C3=O)cc12` (stereo not drawn): the p[A50] worked out at 5.9 in assay [1] and 4.5 in assay [3]. In addition, the Intrinsic activity in assay [2] stood at 0.7.
Regarding `CN(C)CCc1c[nH]c2ccc(O)cc12`, the p[A50] in assay [1] was found to be 7.3; in assay [3] it was 6.8. In addition, the Intrinsic activity in assay [2] is 0.92.
For the compound `C[C@@H](CO)NC(=O)[C@@H]1C=C2c3cccc4[nH]cc(c34)C[C@H]2N(C)C1`, the p[A50] in assay [1] amounted to 9. Moreover, the Intrinsic activity in assay [2] is 0.9.
Consider `O=C1CC2(CCCC2)CS(=O)(=O)N1CCCCN1CCN(c2ncccn2)CC1`, for which the p[A50] in assay [1] amounted to 4.9; in assay [3], 5.1.
In turn, `CC(=O)Nc1ccc(CN2C(=O)NC(Cc3ccc4[nH]cc(CCN)c4c3)C2=O)cc1` (stereo not drawn) showed a p[A50] in assay [1] of 5.8. In assay [2], this compound had an Intrinsic activity of 0.81.
Turning to `NCCc1c[nH]c2ccccc12`, the p[A50] in assay [1] is 6.9; in assay [3], 6.1. Also, the Intrinsic activity in assay [2] was found to be 0.86.
For `CNCCc1c[nH]c2ccc(CCN3C(=O)NC(Cc4cccc(NC(C)=O)c4)C3=O)cc12` (stereo not drawn), in that order: 6.9, below 4.5 and 0.6.
`CS(=O)(=O)Nc1ccc(CC2NC(=O)N(CCc3ccc4[nH]cc(CCN)c4c3)C2=O)cc1` (stereo not drawn): the results for the p[A50] in assay [1] and in assay [3] were 7.4 and 5.2, respectively. In assay [2], this compound came in with an Intrinsic activity of 0.8.
Take `CN1C(=O)NC(Cc2ccc3[nH]cc(CCN)c3c2)C1=O` (stereo not drawn): the p[A50] in assay [1] came to 4.8; in assay [3] it was 4.
Regarding `CCCNC(=O)c1cccc(CN2C(=O)NC(Cc3ccc4[nH]cc(CCN)c4c3)C2=O)c1` (stereo not drawn), the results for the p[A50] in assay [1] and in assay [3] were 6.8 and 4.5, respectively. Further, in assay [2], the Intrinsic activity was 0.99.
`CC(=O)Nc1cccc(CC2NC(=O)N(CCc3ccc4[nH]cc(CCN)c4c3)C2=O)c1` (stereo not drawn): the p[A50] in assay [1] is 7; in assay [3], below 4.5. This compound returned an Intrinsic activity in assay [2] of 0.7.
On the same counts, the results for `CC(=O)Nc1cccc(CC2NC(=O)N(CCc3ccc4[nH]cc(CCN(C)C)c4c3)C2=O)c1` (stereo not drawn) are 7.2, below 4.5 and 0.6.
Take `O=C1NCN(c2ccccc2)C12CCN(CC1COc3ccccc3O1)CC2` (stereo not drawn): the p[A50] was determined as 5.1 in assay [1] and 6.2 in assay [3].
On to `NCCc1c[nH]c2ccc(CCC3NC(=O)N(Cc4ccccc4)C3=O)cc12` (stereo not drawn), for which the p[A50] in assay [1] was 6.7; in assay [3], below 4.5. Moreover, the Intrinsic activity in assay [2] was 0.9.
For `NCCc1c[nH]c2ccc(CC3NC(=O)N(CCc4ccccc4)C3=O)cc12` (stereo not drawn), in that order: 6.7, 4.5 and 0.67.
Turning to `CN(C)CCc1c[nH]c2ccc(CCN3C(=O)NC(Cc4ccc([N+](=O)[O-])cc4)C3=O)cc12` (stereo not drawn), the results for the p[A50] in assay [1] and in assay [3] were 6.8 and below 4.5, respectively. In assay [2], this compound came in with an Intrinsic activity of 0.6.
On the same counts, the results for `CN(C)CCc1c[nH]c2ccc(CCN3C(=O)NC(Cc4ccc(NS(C)(=O)=O)cc4)C3=O)cc12` (stereo not drawn) are 7.4, below 4.5 and 0.6.
In the case of `O=C(c1ccc(F)cc1)C1CCN(CCn2c(=O)[nH]c3ccccc3c2=O)CC1`, the figures for the p[A50] in assay [1] and in assay [3] were 6 and 9.1, respectively.
The compound `CN(C)CCc1c[nH]c2ccc(CC3NC(=O)N(CCc4ccccc4)C3=O)cc12` (stereo not drawn) showed a p[A50] in assay [1] of 6. This compound also had an Intrinsic activity in assay [2] of 0.39.
Take `CN(C)CCc1c[nH]c2ccc(CCN3C(=O)CNC3=O)cc12`: the p[A50] was 6.1 in assay [1] and below 4.5 in assay [3]. The Intrinsic activity in assay [2] was found to be 0.5.
For `CN(C)CCc1c[nH]c2ccc(CCC3NC(=O)N(Cc4ccccc4)C3=O)cc12` (stereo not drawn), in that order: 6.3, 5.9 and 0.2.
On the same counts, the results for `CN(C)CCc1c[nH]c2ccc(CC3NC(=O)N(Cc4ccc(Oc5ccccc5)cc4)C3=O)cc12` (stereo not drawn) are 7.4, 4.7 and 0.79.
`NCCc1c[nH]c2ccc(CC3NC(=O)N(Cc4cccc(NC(=O)c5ccccc5)c4)C3=O)cc12` (stereo not drawn): the p[A50] in assay [1] is 7.3; in assay [3], 4.6. The same compound yielded an Intrinsic activity in assay [2] of 0.85.
On the same counts, the results for `CN(C)CCc1c[nH]c2ccc(CC3NC(=O)N(Cc4cccc(NC(=O)c5ccccc5)c4)C3=O)cc12` (stereo not drawn) are 6.3, 5 and 0.55.
On the same counts, the results for `Cn1c(Cc2ccc3[nH]cc(CCN)c3c2)cn(Cc2ccccc2)c1=O` are 7.1, 6.3 and 0.95.
For `CS(=O)(=O)Nc1cccc(CC2NC(=O)N(CCc3ccc4[nH]cc(CCN)c4c3)C2=O)c1` (stereo not drawn), in that order: 7.2, below 4.5 and 0.8.
Take `CN1C(=O)N(Cc2ccccc2)C(=O)C1Cc1ccc2[nH]cc(CCN)c2c1` (stereo not drawn): the p[A50] is 6 in assay [1] and below 4.5 in assay [3]. Moreover, the Intrinsic activity in assay [2] is 1.
On to `CCC(CO)NC(=O)[C@H]1C=C2c3cccc4c3c(cn4C)CC2N(C)C1` (stereo partly drawn), for which the p[A50] in assay [1] was 6.7. In assay [2], this compound registered an Intrinsic activity of 0.64.
As for `NCCc1c[nH]c2ccc(CC3NC(=O)N(Cc4ccccc4)C3=O)cc12` (stereo not drawn), the values for the p[A50] in assay [1] and in assay [3] were 6.1 and 4, respectively. The compound further had an Intrinsic activity in assay [2] of 0.72.
For `CNC(=O)c1cccc(CN2C(=O)NC(Cc3ccc4[nH]cc(CCN)c4c3)C2=O)c1` (stereo not drawn), in that order: 5.8, 4.3 and 0.71.
